Source: PubChem BioAssay
PLC-gamma1 inh: PLC-gamma1 (human) inhibition, primary screen. AID 720700. P19174. inhibition, % at 12.2 µM. purified PLC-gamma1, fluorogenic substrate, fluorescence. 0.84% of 370,000 active
Tn7 DDE FP: DD(E)-Tn7 binding inhibition, primary FP screen. P02675. FP displacement of FITC-Tn7 peptide from fibrin DD(E); 0% = median of compound wells per plate. inhibition, % at 8.3 µM. 0.13% of 370,000 active. AID 720508;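 active = inhibition above the mean of compounds falling within the control limits plus 3 SD of them, cut at about 14% in these data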
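System: human fibrin DD(E); quantity: Fibrin-DD(E) at 2 µM final; also added: fluorescent Tn7 probe at 0.1 µM; compound dosing: single nominal test concentration of 8.3 µM per compound; schedule: 10 min preincubation, 3 h with tracer, room temperature; detection: fluorescence polarization of the labelled Tn7 tracer; repeats: one replicate per compound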
CendR NRP1 mod: alters CendR peptide binding to human NRP-1. 0.85% of 360,000 active. inhibition, % at 25 µM. O14786. FAM-RPARPAR peptide binding to NRP-1, fluorescence polarization;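 active = inhibition or corrected inhibition above about 18%, plus a signal ratio from 0.5 to 1.5, limit read from the data, passing the limit was not always enough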
DDE Tn6 FP inh: disrupts Tn6 cyclic peptide binding to fibrin D-Dimer-E complex; P02675; Fibrin DD(E) TRITC-Tn6 fluorescence polarization displacement; inhibition, % at 8.3 µM; 0.21% of 370,000 active;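 active = inhibition above a per-campaign cutoff: mean of compounds within control limits plus 3 SD, cut at about 15% in these data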
proKLK7 act: activates the human kallikrein-7 zymogen. P49862. purified proKLK7, EDANS-DABCYL substrate fluorescence; 100% is mature enzyme control, 0% vehicle. activation, % at 7 µM. 0.9% of 370,000 active. AID 652039;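 active = activation above the mean of all tested compounds plus 3 SD, computed per campaign excluding outliers beyond control limits, cut at about 13% in these data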
PLCb3 inh: blocks human PLC-beta3 enzyme activity; Purified PLC-beta3, fluorogenic substrate, fluorescence; AID 720704; inhibition, % at 12.2 µM; 0.18% of 370,000 active; in the data active = inhibition above about 11%
Target sequence (Q01970 whole entry, looked up): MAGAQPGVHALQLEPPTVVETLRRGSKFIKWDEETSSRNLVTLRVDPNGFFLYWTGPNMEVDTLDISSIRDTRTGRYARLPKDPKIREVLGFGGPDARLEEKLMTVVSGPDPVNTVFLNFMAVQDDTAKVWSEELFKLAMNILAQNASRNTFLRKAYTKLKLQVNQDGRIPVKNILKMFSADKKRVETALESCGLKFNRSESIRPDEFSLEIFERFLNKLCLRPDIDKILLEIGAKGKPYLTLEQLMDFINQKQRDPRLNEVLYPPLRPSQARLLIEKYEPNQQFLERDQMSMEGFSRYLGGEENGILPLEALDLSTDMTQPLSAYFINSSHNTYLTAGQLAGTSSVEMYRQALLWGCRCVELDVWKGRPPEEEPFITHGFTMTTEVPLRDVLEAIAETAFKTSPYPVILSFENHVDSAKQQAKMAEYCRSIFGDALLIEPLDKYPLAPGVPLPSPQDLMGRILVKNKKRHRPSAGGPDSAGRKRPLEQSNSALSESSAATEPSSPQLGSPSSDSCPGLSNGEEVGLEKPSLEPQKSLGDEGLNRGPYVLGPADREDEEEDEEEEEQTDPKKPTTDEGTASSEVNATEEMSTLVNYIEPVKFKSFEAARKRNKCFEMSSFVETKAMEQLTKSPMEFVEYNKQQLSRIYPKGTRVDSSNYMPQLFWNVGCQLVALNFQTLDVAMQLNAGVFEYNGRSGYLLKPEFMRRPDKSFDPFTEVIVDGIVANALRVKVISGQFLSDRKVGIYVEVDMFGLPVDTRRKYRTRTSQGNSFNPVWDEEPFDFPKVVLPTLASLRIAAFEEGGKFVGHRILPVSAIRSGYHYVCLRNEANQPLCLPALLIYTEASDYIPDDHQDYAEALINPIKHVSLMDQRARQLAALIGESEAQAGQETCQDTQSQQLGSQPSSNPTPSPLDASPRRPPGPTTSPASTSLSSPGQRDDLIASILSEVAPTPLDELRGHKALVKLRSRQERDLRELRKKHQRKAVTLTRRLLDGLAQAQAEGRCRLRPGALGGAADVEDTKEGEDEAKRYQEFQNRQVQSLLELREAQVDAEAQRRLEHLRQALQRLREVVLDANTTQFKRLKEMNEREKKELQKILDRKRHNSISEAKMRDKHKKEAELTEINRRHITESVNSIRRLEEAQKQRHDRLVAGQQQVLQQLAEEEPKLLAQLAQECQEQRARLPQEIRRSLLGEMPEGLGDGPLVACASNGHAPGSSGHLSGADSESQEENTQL
PLCgamma1 ctr: counter-screen for PLC-beta3 inhibitors: inhibitors of human PLC-gamma1. shares compounds with PLC-gamma1 inh. purified PLC-gamma1, fluorogenic substrate, fluorescence. inhibition, % at 12.3 µM. 3.1% of 3,300 active. AID 743258
PLCbeta3 conf: human PLC-beta3 inhibition, confirmation; shares compounds with PLC-gamma1 inh; purified PLC-beta3, fluorogenic substrate fluorescence; inhibition, % at 12.3 µM; 1% of 3,300 active; AID 743261; in the data active = inhibition above about 11%
Each line names hits and unclear results; the compound was inactive in the other large screens (follow-up assays come after a bar, where shown). The list is not random: actives were taken first. Their share in the collection is about 3%. Rule as the data show it, unless noted: active = inhibition above about 9.5%; inactive = the rest.

CCN(CC)CCNC(=O)c1ccc(NC(=O)c2ccc(S(=O)(=O)N(C)c3ccccc3OC)cc2)cc1	none
O=C(Nc1ccccc1C(=O)NCC1CC1)c1cccs1	none (no result: CendR NRP1 mod)
O=C(c1ccco1)N1CCN(C(=O)c2cc(-c3ccc(F)cc3)no2)CC1	none
O=C(NC1CCCCC1)c1cc(-n2cnnc2)ccc1Cl	PLC-gamma1 inh 9.8 | PLCgamma1 ctr inactive | PLCbeta3 conf inactive
O=C(/C=C/c1cccc([N+](=O)[O-])c1)Nn1c(-c2ccccc2F)nc2ccccc2c1=O	PLC-gamma1 inh 12 | PLCgamma1 ctr inactive | PLCbeta3 conf inactive
COC(=O)C1CN(Cc2ccc(OC)cc2)CCS(=O)(=O)N1Cc1cn(Cc2ccccc2)nn1 (configuration not stated)	none (no result: CendR NRP1 mod)
Cc1cccc(-c2cccc3c4c([nH]c23)[C@@H]2C[C@H](N(C)C(=O)c3ccccc3C)[C@H]([C@H](C)O)C(=O)N2CC4)c1	none (no result: CendR NRP1 mod)
O=S(=O)(Nc1ccc(C(O)(C(F)(F)F)C(F)(F)F)cc1)c1cccc2cccnc12	PLC-gamma1 inh 10 | PLCgamma1 ctr inactive | PLCbeta3 conf inactive
CC1CC(C)CN(C(=O)c2ccc(CSc3nc4ccncc4[nH]3)cc2)C1 (configuration not stated)	PLCb3 inh 14 | PLCgamma1 ctr inactive | PLCbeta3 conf inactive
O=C(c1cccs1)N1CCN(C(=O)c2cn(-c3ccccc3)nc2-c2ccccc2)CC1	PLCb3 inh 12 | PLCgamma1 ctr inactive | PLCbeta3 conf inactive
Cc1cc(C(=O)O)c(CCCN)s1	PLCb3 inh 12 | PLCgamma1 ctr inactive | PLCbeta3 conf inactive
C=CCN1C(=O)[C@@H](CC(=O)NCCCN2CCCC2=O)[C@]2(C(=O)OCC)CCCCC/C=C/12	none (no result: CendR NRP1 mod)
COC(=O)C1CN(Cc2cn(Cc3ccc(F)cc3)nn2)CCS(=O)(=O)N1Cc1ccc(F)cc1 (configuration not stated)	none (no result: CendR NRP1 mod)
O=C(C1CCCN1S(=O)(=O)c1cccs1)N1CCc2ccccc2C1 (configuration not stated)	none (no result: CendR NRP1 mod)
Cn1cnnc1SCNC(=O)C(F)(F)F	PLCb3 inh 12 | PLCgamma1 ctr inactive | PLCbeta3 conf inactive
Cc1ccccc1Cn1cc(CN2[C@@H](CC(C)C)COc3cc(Br)ccc3S2(=O)=O)nn1	none (no result: CendR NRP1 mod)
O=C(O)CC(Cc1ccc(Cl)cc1)C(=O)Nc1cc(Cl)ccc1Cl (configuration not stated)	PLC-gamma1 inh 11.8 | PLCgamma1 ctr inactive | PLCbeta3 conf inactive
COCCCN1C(=O)[C@H](CC(=O)NCc2ccc(OC)c(OC)c2)[C@]2(C(=O)OC)CCCCC=C12	none (no result: CendR NRP1 mod)
O=C(O)/C=C/C(=O)NCCc1ccccc1	PLC-gamma1 inh 10.1 | PLCgamma1 ctr inactive | PLCbeta3 conf inactive
CCCCn1c(=NC(=O)c2ccc3c(c2)OCO3)c(C#N)cc2c(=O)n3cccc(C)c3nc21	none
Cc1cccn2cc(CNC(=O)c3ccco3)nc12	PLCb3 inh 11 | PLCgamma1 ctr inactive | PLCbeta3 conf inactive
COc1ccc(CNC(=O)CCC(=O)Nc2nnc(CC(C)C)s2)cc1	PLC-gamma1 inh 12.0 | PLCgamma1 ctr inactive | PLCbeta3 conf inactive
CNc1c(NS(=O)(=O)c2ccc(OC)c(Cl)c2)c(=O)oc2ccccc12	PLC-gamma1 inh 10.9 | PLCgamma1 ctr inactive | PLCbeta3 conf inactive
CC(C)(C)C(=O)CSc1nccc(=O)[nH]1	PLC-gamma1 inh 10 | PLCgamma1 ctr inactive | PLCbeta3 conf inactive
Cc1ccccc1C(=O)NCCCc1ccccc1	PLC-gamma1 inh 11 | PLCgamma1 ctr inactive | PLCbeta3 conf inactive
COc1cc2c(=O)n(Cc3ccccc3)c(=O)n(CC(=O)NCC3CCCO3)c2cc1OC (configuration not stated)	none
CN(C(=O)c1cccc(NC(=O)Cc2cccc(NC(=O)C3CCN(C(=O)C4CC4)CC3)c2)c1)C1CCC1	none
